Assay results taken from ChEMBL document CHEMBL1828609, “Strategies to lower the Pgp efflux liability in a series of potent indole azetidine MCHR1 antagonists” (Bioorg Med Chem Lett, 2011).
Blank lines part the entries; values can stand above or below the molecule they belong to.

Tests used:
[1] = molecular target: Melanin-concentrating hormone receptor 1 (Rattus norvegicus, UniProt P97639); assay: Displacement of [125I]-S36057 from rat MCH1 receptor
[2] = Drug uptake in rat brain at 10 mg/kg, sc after 4 hrs; assay type: ADME, organism-based; parameters: dose 10 mg/kg, route subcutaneous; details: read-out: Drug uptake
How it was run: (§1)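 Rat PK with subcutaneous dosing at 10 mg/kg. Brain and plasma concentrations determined 4 h after the dose.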

[3] = Plasma concentration in rat at 10 mg/kg, sc after 4 hrs; assay type: ADME, organism-based; parameters: dose 10 mg/kg, route subcutaneous; how it was run: as §1
[4] = Ratio of drug level in brain to plasma in rat; assay type: ADME, cell-free; details: read-out: BPR
How it was run: (§2)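 Rats dosed orally at 10 mg/kg. Brain (ng/g) and plasma (ng/mL) levels taken at 4 h, giving the brain-to-plasma exposure comparison.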

[5] = Drug uptake in rat brain at 10 mg/kg, po after 4 hrs; assay type: ADME, organism-based; parameters: dose 10 mg/kg, route oral; details: read-out: Drug uptake; how it was run: as §2
[6] = Plasma concentration in rat at 10 mg/kg, po after 4 hrs; assay type: ADME, organism-based; parameters: dose 10 mg/kg, route oral; how it was run: as §2
[7] = Apparent permeability from apical to basolateral side in MDCK cells expressing human MDR1 after 2 hrs; assay type: ADME, cell-based, Canis lupus familiaris; details: dog
How it was run: (§3)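 MDR1-MDCK monolayers; apparent permeability measured in both directions (A-to-B and B-to-A) after 2 h incubation. Efflux ratio calculated as Papp(B-to-A)/Papp(A-to-B).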

[8] = Apparent permeability from basolateral to apical side in MDCK cells expressing human MDR1 after 2 hrs; assay type: ADME, cell-based, Canis lupus familiaris; details: dog; how it was run: as §3
[9] = Efflux ratio of permeability from basolateral to apical over apical to basolateral side of MDCK cells expressing human MDR1 after 2 hrs; assay type: ADME, cell-based, Canis lupus familiaris; details: dog; how it was run: as §3
[10] = Ratio of drug level in brain to plasma in wild type FVB mouse after 8 hrs; assay type: ADME, cell-free; details: read-out: BPR
How it was run: (§4)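 Single 15 mg/kg intravenous dose given to Pgp knockout and wild-type mice. Brain and plasma levels followed over 8 h, and brain/plasma ratios calculated at each time point.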

[11] = Ratio of drug level in brain to plasma in P-gp transporter knockout FVB mouse after 8 hrs; assay type: ADME, cell-free; details: read-out: BPR; how it was run: as §4
[12] = molecular target: Voltage-gated inwardly rectifying potassium channel KCNH2 (Homo sapiens, UniProt Q12809); assay: Inhibition of human ERG
[13] = Permeability from apical to basolateral side in MDCK cells expressing human MDR1 assessed as compound recovery; assay type: ADME, cell-based, Canis lupus familiaris; details: dog, read-out: permeability
How it was run: (§5)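 Bidirectional MDR1-MDCK permeability run with 2 h incubation; percent recovery of compound determined for the A-to-B and B-to-A directions.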

[14] = Permeability from basolateral to apical side in MDCK cells expressing human MDR1 assessed as compound recovery; assay type: ADME, cell-based, Canis lupus familiaris; details: dog, read-out: permeability; how it was run: as §5
[15] = Apparent permeability of the compound at pH 7.4 by PAMPA method; assay type: ADME
[16] = Apparent permeability of the compound at pH 3 to 7.4 by PAMPA method; assay type: ADME
[17] = Plasma concentration in wild type FVB mouse at 15 mg/kg, iv after 1 hr; assay type: ADME, organism-based; parameters: dose 15 mg/kg, route intravenous; how it was run: as §4
[18] = Plasma concentration in P-gp transporter knockout FVB mouse at 15 mg/kg, iv after 1 hr; assay type: ADME, organism-based; parameters: dose 15 mg/kg, route intravenous; how it was run: as §4
[19] = Plasma concentration in wild type FVB mouse at 15 mg/kg, iv after 3 hrs; assay type: ADME, organism-based; parameters: dose 15 mg/kg, route intravenous; how it was run: as §4
[20] = Plasma concentration in P-gp transporter knockout FVB mouse at 15 mg/kg, iv after 3 hrs; assay type: ADME, organism-based; parameters: dose 15 mg/kg, route intravenous; how it was run: as §4
[21] = Plasma concentration in wild type FVB mouse at 15 mg/kg, iv after 6 hrs; assay type: ADME, organism-based; parameters: dose 15 mg/kg, route intravenous; how it was run: as §4
[22] = Plasma concentration in P-gp transporter knockout FVB mouse at 15 mg/kg, iv after 6 hrs; assay type: ADME, organism-based; parameters: dose 15 mg/kg, route intravenous; how it was run: as §4
[23] = Plasma concentration in wild type FVB mouse at 15 mg/kg, iv after 8 hrs; assay type: ADME, organism-based; parameters: dose 15 mg/kg, route intravenous; how it was run: as §4
[24] = Plasma concentration in P-gp transporter knockout FVB mouse at 15 mg/kg, iv after 8 hrs; assay type: ADME, organism-based; parameters: dose 15 mg/kg, route intravenous; how it was run: as §4
[25] = Drug uptake in wild type FVB mouse brain at 15 mg/kg, iv after 1 hr; assay type: ADME, organism-based; parameters: dose 15 mg/kg, route intravenous; details: read-out: Drug uptake; how it was run: as §4
[26] = Drug uptake in P-gp transporter knockout FVB mouse brain at 15 mg/kg, iv after 1 hr; assay type: ADME, organism-based; parameters: dose 15 mg/kg, route intravenous; details: read-out: Drug uptake; how it was run: as §4
[27] = Drug uptake in wild type FVB mouse brain at 15 mg/kg, iv after 3 hrs; assay type: ADME, organism-based; parameters: dose 15 mg/kg, route intravenous; details: read-out: Drug uptake; how it was run: as §4
[28] = Drug uptake in P-gp transporter knockout FVB mouse brain at 15 mg/kg, iv after 3 hrs; assay type: ADME, organism-based; parameters: dose 15 mg/kg, route intravenous; details: read-out: Drug uptake; how it was run: as §4
[29] = Drug uptake in wild type FVB mouse brain at 15 mg/kg, iv after 6 hrs; assay type: ADME, organism-based; parameters: dose 15 mg/kg, route intravenous; details: read-out: Drug uptake; how it was run: as §4
[30] = Drug uptake in P-gp transporter knockout FVB mouse brain at 15 mg/kg, iv after 6 hrs; assay type: ADME, organism-based; parameters: dose 15 mg/kg, route intravenous; details: read-out: Drug uptake; how it was run: as §4
[31] = Drug uptake in wild type FVB mouse brain at 15 mg/kg, iv after 8 hrs; assay type: ADME, organism-based; parameters: dose 15 mg/kg, route intravenous; details: read-out: Drug uptake; how it was run: as §4
[32] = Drug uptake in P-gp transporter knockout FVB mouse brain at 15 mg/kg, iv after 8 hrs; assay type: ADME, organism-based; parameters: dose 15 mg/kg, route intravenous; details: read-out: Drug uptake; how it was run: as §4
[33] = Ratio of drug level in brain to plasma in wild type FVB mouse after 1 hr; assay type: ADME, cell-free; details: read-out: BPR; how it was run: as §4
[34] = Ratio of drug level in brain to plasma in P-gp transporter knockout FVB mouse after 1 hr; assay type: ADME, cell-free; details: read-out: BPR; how it was run: as §4
[35] = Ratio of drug level in brain to plasma in wild type FVB mouse after 3 hrs; assay type: ADME, cell-free; details: read-out: BPR; how it was run: as §4
[36] = Ratio of drug level in brain to plasma in P-gp transporter knockout FVB mouse after 3 hrs; assay type: ADME, cell-free; details: read-out: BPR; how it was run: as §4
[37] = Ratio of drug level in brain to plasma in wild type FVB mouse after 6 hrs; assay type: ADME, cell-free; details: read-out: BPR; how it was run: as §4
[38] = Ratio of drug level in brain to plasma in P-gp transporter knockout FVB mouse after 6 hrs; assay type: ADME, cell-free; details: read-out: BPR; how it was run: as §4

Chain of Melanin-concentrating hormone receptor 1 (P97639 whole entry): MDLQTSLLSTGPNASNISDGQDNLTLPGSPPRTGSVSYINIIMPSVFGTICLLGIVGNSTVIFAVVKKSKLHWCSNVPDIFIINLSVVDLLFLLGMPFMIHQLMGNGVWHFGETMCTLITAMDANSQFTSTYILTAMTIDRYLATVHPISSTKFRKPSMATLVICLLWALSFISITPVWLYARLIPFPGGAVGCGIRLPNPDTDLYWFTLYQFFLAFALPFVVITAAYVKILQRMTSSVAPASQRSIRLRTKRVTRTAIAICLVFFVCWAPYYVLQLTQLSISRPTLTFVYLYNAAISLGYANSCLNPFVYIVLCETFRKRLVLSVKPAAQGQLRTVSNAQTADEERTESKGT
Chain of Voltage-gated inwardly rectifying potassium channel KCNH2 (Q12809 whole entry): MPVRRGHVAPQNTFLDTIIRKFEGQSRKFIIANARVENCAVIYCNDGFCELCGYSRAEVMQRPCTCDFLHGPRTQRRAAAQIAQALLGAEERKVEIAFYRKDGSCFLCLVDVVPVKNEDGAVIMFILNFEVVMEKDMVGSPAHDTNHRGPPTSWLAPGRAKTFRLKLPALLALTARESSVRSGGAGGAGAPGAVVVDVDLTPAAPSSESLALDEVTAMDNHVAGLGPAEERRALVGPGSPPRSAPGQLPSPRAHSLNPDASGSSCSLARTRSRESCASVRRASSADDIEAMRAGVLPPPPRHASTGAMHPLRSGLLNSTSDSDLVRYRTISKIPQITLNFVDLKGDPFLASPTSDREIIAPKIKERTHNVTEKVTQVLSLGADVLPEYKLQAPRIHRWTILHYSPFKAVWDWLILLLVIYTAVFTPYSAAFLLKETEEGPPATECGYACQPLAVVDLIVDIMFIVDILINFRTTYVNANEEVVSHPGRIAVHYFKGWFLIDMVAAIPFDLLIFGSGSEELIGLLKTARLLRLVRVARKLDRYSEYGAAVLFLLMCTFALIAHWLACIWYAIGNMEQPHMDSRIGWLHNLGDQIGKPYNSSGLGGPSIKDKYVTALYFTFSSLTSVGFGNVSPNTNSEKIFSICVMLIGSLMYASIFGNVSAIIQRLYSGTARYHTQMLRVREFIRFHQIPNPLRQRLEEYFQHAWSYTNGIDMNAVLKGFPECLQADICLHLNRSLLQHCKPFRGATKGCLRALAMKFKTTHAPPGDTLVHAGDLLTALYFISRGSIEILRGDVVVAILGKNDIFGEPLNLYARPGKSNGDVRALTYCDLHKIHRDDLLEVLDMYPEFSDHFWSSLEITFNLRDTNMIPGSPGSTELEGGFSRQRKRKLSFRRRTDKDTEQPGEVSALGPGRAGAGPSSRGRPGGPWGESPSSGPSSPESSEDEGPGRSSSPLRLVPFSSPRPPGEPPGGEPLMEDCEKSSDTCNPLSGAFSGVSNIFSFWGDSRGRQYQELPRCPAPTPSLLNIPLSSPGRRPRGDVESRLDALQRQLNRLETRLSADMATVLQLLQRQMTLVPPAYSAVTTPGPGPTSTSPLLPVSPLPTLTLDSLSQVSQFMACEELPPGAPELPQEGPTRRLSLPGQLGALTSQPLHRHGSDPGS

Compound: CN1CC(N2CCc3cc(-n4ccc(-c5ccc(Cl)cc5)cc4=O)ccc32)C1
Ki [1]: 4.9 nM | concentration at 4 h [5]: 600 ng/g | concentration at 4 h [6]: 190 ng/mL | Kp [4]: > 3

Compound: O=c1cc(OCc2ccccc2)ccn1-c1ccc2c(C3CN(CCF)C3)c[nH]c2c1
Ki [1]: 4.3 nM | concentration at 4 h [5]: 130 ng/g | concentration at 4 h [6]: 620 ng/mL | Papp A→B at 2 h [7]: 1.4 ×10⁻⁶ cm/s | Papp B→A at 2 h [8]: 58.9 ×10⁻⁶ cm/s | efflux ratio at 2 h [9]: 43

Compound: O=c1cc(OCc2ccccc2)ccn1-c1ccc2c(c1)CCN2C1CNC1
Ki [1]: 2.4 nM | concentration at 4 h [5]: 27 ng/g | concentration at 4 h [6]: 130 ng/mL

Compound: CN1CC(c2c[nH]c3cc(-n4ccc(OCc5ccccc5)cc4=O)ccc23)C1
Kp at 8 h [10]: 0.28 | Kp at 8 h [11]: 2.66 | IC50 [12]: 12000 nM | recovery [13]: 72% | recovery [14]: 71% | Ki [1]: 11 nM | concentration at 4 h [5]: 11 ng/g | concentration at 4 h [6]: 48 ng/mL | Papp A→B at 2 h [7]: 0.2 ×10⁻⁶ cm/s | Papp B→A at 2 h [8]: 26.3 ×10⁻⁶ cm/s | efflux ratio at 2 h [9]: 144 | Papp [15]: 4.9 ×10⁻⁶ cm/s | Papp [16]: 16.4 ×10⁻⁶ cm/s | concentration at 1 h [17]: 2280 ng/mL | concentration at 1 h [18]: 3130 ng/mL | concentration at 3 h [19]: 1450 ng/mL | concentration at 3 h [20]: 1380 ng/mL | concentration at 6 h [21]: 623 ng/mL | concentration at 6 h [22]: 689 ng/mL | concentration at 8 h [23]: 538 ng/mL | concentration at 8 h [24]: 607 ng/mL | concentration at 1 h [25]: 143 ng/g | concentration at 1 h [26]: 878 ng/g | concentration at 3 h [27]: 172 ng/g | concentration at 3 h [28]: 1130 ng/g | concentration at 6 h [29]: 148 ng/g | concentration at 6 h [30]: 1580 ng/g | concentration at 8 h [31]: 144 ng/g | concentration at 8 h [32]: 1620 ng/g | Kp at 1 h [33]: 0.06 | Kp at 1 h [34]: 0.28 | Kp at 3 h [35]: 0.12 | Kp at 3 h [36]: 0.82 | Kp at 6 h [37]: 0.24 | Kp at 6 h [38]: 2.3

Compound: COCCN1CC(c2c[nH]c3cc(-n4ccc(OCc5ccccc5)cc4=O)ccc23)C1
Ki [1]: 5.2 nM | concentration at 4 h [5]: 49 ng/g | concentration at 4 h [6]: 310 ng/mL | Papp A→B at 2 h [7]: 0.4 ×10⁻⁶ cm/s | Papp B→A at 2 h [8]: 34.1 ×10⁻⁶ cm/s | efflux ratio at 2 h [9]: 88

Compound: CN1CC(c2c[nH]c3cc(-n4ccc(-c5ccc(Cl)cc5)cc4=O)ccc23)C1
Ki [1]: 7.8 nM | concentration at 4 h [5]: 100 ng/g | concentration at 4 h [6]: 350 ng/mL | Papp A→B at 2 h [7]: 0.9 ×10⁻⁶ cm/s | Papp B→A at 2 h [8]: 53.7 ×10⁻⁶ cm/s | efflux ratio at 2 h [9]: 60

Other lines, results leading:

Ki [1]: 11 nM | concentration at 4 h [2]: 110 ng/g | concentration at 4 h [3]: 4000 ng/mL | Kp [4]: 0.03
Compound: CN1CC(c2cn(C)c3cc(-n4ccc(OCc5ccccc5)cc4=O)ccc23)C1

Ki [1]: 2.5 nM | concentration at 4 h [5]: 780 ng/g | concentration at 4 h [6]: 500 ng/mL | Papp A→B at 2 h [7]: 2.6 ×10⁻⁶ cm/s | Papp B→A at 2 h [8]: 36.5 ×10⁻⁶ cm/s | efflux ratio at 2 h [9]: 14
Compound: CN1CC(N2CCc3cc(-n4ccc(OCc5ccccc5)cc4=O)ccc32)C1

Ki [1]: 4.9 nM | concentration at 4 h [5]: 520 ng/g | concentration at 4 h [6]: 420 ng/mL | Papp A→B at 2 h [7]: 17.7 ×10⁻⁶ cm/s | Papp B→A at 2 h [8]: 38.2 ×10⁻⁶ cm/s | efflux ratio at 2 h [9]: 2.2
Compound: O=c1cc(OCc2ccccc2)ccn1-c1ccc2c(c1)CCN2C1CN(CCF)C1

Ki [1]: 6.5 nM | concentration at 4 h [5]: 1100 ng/g | concentration at 4 h [6]: 650 ng/mL | Papp A→B at 2 h [7]: 28.9 ×10⁻⁶ cm/s | Papp B→A at 2 h [8]: 30.1 ×10⁻⁶ cm/s | efflux ratio at 2 h [9]: 1
Compound: O=c1cc(-c2ccc(Cl)cc2)ccn1-c1ccc2c(c1)CCN2C1CN(CCF)C1

Ki [1]: 9 nM | concentration at 4 h [5]: 810 ng/g | concentration at 4 h [6]: 1000 ng/mL | Papp A→B at 2 h [7]: 7.1 ×10⁻⁶ cm/s | Papp B→A at 2 h [8]: 45.4 ×10⁻⁶ cm/s | efflux ratio at 2 h [9]: 6.4 | Kp [4]: 0.8
Compound: Cn1cc(C2CN(CCF)C2)c2ccc(-n3ccc(-c4ccc(F)cc4)cc3=O)cc21

Ki [1]: 6.7 nM | concentration at 4 h [5]: 22 ng/g | concentration at 4 h [6]: 140 ng/mL | Papp A→B at 2 h [7]: 0.2 ×10⁻⁶ cm/s | Papp B→A at 2 h [8]: 25.3 ×10⁻⁶ cm/s | efflux ratio at 2 h [9]: 150
Compound: CN1CC(c2c[nH]c3cc(-n4ccc(OCc5ccccc5F)cc4=O)ccc23)C1
